Columns and labels:
[1] = Binding affinity for Group II Metabotropic glutamate receptor was measured using [3H]glutamate in rat forebrain membranes; format: cell membranes, Membrane
Method in brief: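 ACPD-sensitive [³H]glutamate binding to group II mGluRs in rat forebrain membranes, reported as IC50. Most values are single-point determinations; others are averages of two or three determinations. Values in parentheses are percent radioligand displacement at 1 μM.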

[2] = target: T1, Metabotropic glutamate receptor 2 (Homo sapiens, UniProt Q14416); assay: Effect on 1S,3R-ACPD-induced inhibition of forskolin stimulated cyclic-AMP in RGT cells expressing human Metabotropic glutamate receptor 2; format: functional, cell-based
T1 sequence (Q14416 whole entry): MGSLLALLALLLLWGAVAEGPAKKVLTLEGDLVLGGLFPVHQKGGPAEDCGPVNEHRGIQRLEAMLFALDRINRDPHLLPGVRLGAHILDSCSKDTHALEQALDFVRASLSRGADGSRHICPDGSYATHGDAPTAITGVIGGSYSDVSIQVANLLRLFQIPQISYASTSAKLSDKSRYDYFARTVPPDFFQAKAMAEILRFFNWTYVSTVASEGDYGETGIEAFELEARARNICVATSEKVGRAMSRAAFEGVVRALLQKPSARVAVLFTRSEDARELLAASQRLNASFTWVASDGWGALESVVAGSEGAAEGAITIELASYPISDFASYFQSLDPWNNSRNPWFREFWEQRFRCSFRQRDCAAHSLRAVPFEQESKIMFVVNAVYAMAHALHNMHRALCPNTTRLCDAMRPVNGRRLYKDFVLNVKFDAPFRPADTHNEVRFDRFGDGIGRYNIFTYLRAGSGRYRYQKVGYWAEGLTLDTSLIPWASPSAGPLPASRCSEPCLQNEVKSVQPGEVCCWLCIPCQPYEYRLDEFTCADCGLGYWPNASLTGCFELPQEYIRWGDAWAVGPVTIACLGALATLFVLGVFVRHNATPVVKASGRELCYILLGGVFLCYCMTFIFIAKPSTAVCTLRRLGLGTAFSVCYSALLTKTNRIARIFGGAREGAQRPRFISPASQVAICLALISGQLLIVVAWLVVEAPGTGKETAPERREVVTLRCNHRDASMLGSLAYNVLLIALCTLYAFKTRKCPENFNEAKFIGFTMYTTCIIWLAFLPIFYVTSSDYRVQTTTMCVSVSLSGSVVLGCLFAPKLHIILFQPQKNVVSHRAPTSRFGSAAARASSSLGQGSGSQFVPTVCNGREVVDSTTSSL

[3] = target: T2, Metabotropic glutamate receptor 3 (Homo sapiens, UniProt Q14832); assay: Effect on 1S,3R-ACPD-induced inhibition of forskolin stimulated cyclic-AMP in RGT cells expressing human Metabotropic glutamate receptor 3; format: functional, cell-based
T2 sequence (Q14832 whole entry): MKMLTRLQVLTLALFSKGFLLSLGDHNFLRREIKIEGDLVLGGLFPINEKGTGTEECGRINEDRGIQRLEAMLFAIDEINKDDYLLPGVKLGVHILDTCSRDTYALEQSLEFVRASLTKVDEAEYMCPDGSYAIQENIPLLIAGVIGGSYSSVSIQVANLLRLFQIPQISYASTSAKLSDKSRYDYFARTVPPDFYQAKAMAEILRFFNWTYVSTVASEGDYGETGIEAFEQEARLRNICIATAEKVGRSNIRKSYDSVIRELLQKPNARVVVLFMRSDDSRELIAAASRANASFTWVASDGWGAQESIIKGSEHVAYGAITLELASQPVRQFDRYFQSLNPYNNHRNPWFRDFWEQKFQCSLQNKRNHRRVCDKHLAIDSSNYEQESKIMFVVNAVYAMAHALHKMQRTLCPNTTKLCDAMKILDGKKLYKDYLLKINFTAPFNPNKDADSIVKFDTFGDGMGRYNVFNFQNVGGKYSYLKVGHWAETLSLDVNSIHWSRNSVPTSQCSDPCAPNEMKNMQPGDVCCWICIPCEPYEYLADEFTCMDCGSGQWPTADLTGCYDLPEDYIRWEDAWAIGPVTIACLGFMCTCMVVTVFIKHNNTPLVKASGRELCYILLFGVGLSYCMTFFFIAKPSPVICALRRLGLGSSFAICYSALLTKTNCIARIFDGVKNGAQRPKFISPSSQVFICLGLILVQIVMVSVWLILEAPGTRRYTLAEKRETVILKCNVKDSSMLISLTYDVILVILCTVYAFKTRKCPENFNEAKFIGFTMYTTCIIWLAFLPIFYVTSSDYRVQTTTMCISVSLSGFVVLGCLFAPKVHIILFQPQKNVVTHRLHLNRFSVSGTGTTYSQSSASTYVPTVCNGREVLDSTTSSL

[4] = target: T1, Metabotropic glutamate receptor 2; assay: Compound was tested its ability to block 1S,3R-ACPD-induced inhibition of forskolin stimulated cyclic-AMP in RGT cells transfected with human Metabotropic glutamate receptor 2; Agonist; format: functional, cell-based
Method in brief: (§1)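 RGT cells transfected with human mGluR2 or mGluR3 were used. Forskolin-stimulated cyclic AMP was inhibited by (1S,3R)-ACPD, and compounds were tested for antagonism of this inhibition, giving IC50.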

[5] = target: T2, Metabotropic glutamate receptor 3; assay: Compound was tested its ability to block 1S,3R-ACPD-induced inhibition of forskolin stimulated cyclic-AMP in RGT cells transfected with human Metabotropic glutamate receptor 3; Agonist; format: functional, cell-based; method in brief: as §1

For `N[C@@](CCc1cccc(C2CCCC2)c1)(C(=O)O)C1C[C@@H]1C(=O)O` (some centres undefined), which IC50 [1] is on record?
The IC50 was over 10000 nM.

Which IC50 [1] does the source give for `N[C@@](CCc1cccc(Oc2ccccc2)c1)(C(=O)O)C1C[C@@H]1C(=O)O` (some centres undefined) here?
Its IC50 is 220 nM.

Which IC50 [1] does the source give for `N[C@@](CCc1cc(F)cc(F)c1)(C(=O)O)C1C[C@@H]1C(=O)O` (some centres undefined) here?
The IC50 was 21 nM.

For `N[C@@](CCc1cccc(C(F)(F)F)c1)(C(=O)O)C1C[C@@H]1C(=O)O` (some centres undefined), which IC50 [1] is on record?
The IC50 was 140 nM.

And the IC50 [2]?
Its IC50 is 220 nM.

And the IC50 [3]?
Its IC50 is 420 nM.

For `Cc1cccc(CC[C@](N)(C(=O)O)C2C[C@@H]2C(=O)O)c1` (stereo in doubt; 180), which IC50 [1] is on record?
Its IC50 is 12 nM.

For `NC(CC(c1ccccc1)c1ccccc1)(C(=O)O)[C@@H]1C[C@H]1C(=O)O` (single isomer, unassigned), which Displacement ([1]; Membrane) is on record?
The Displacement was 0%.

For `N[C@@](CCc1ccccc1Cl)(C(=O)O)C1C[C@@H]1C(=O)O` (some centres undefined), which IC50 [1] is on record?
The IC50 was 260 nM.

For `COc1ccccc1CC[C@](N)(C(=O)O)C1C[C@@H]1C(=O)O` (some centres undefined), which IC50 [1] is on record?
Its IC50 is 170 nM.

For `COc1cc(CC[C@](N)(C(=O)O)C2C[C@@H]2C(=O)O)cc(OC)c1` (some centres undefined), which IC50 [1] is on record?
Its IC50 is 110 nM.

For `COc1cccc(CC[C@](N)(C(=O)O)C2C[C@@H]2C(=O)O)c1OC` (some centres undefined), which IC50 [1] is on record?
The IC50 was 4900 nM.

Which IC50 [1] does the source give for `N[C@@](CCc1ccccc1O)(C(=O)O)C1C[C@@H]1C(=O)O` (some centres undefined) here?
The IC50 was 220 nM.

For `N[C@@](CCc1cccc(F)c1F)(C(=O)O)C1C[C@@H]1C(=O)O` (some centres undefined), which IC50 [1] is on record?
The IC50 was 130 nM.

Which IC50 [1] does the source give for `N[C@@](CCc1c(Cl)cccc1Cl)(C(=O)O)C1C[C@@H]1C(=O)O` (some centres undefined) here?
The IC50 was 710 nM.

For `N[C@@](CCc1ccc(F)cc1F)(C(=O)O)C1C[C@@H]1C(=O)O` (some centres undefined), which IC50 [1] is on record?
The IC50 was 63 nM.

For `Cc1ccccc1CC[C@](N)(C(=O)O)C1C[C@@H]1C(=O)O` (some centres undefined), which IC50 [1] is on record?
The IC50 was 570 nM.

For `N[C@@](CCc1ccc(-c2ccccc2)cc1)(C(=O)O)C1C[C@@H]1C(=O)O` (some centres undefined), which IC50 [1] is on record?
The IC50 was 1500 nM.

For `CC(C)(C)c1cccc(CC[C@](N)(C(=O)O)C2C[C@@H]2C(=O)O)c1` (some centres undefined), which IC50 [1] is on record?
The IC50 was over 10000 nM.

With `CS(=O)(=O)c1cccc(CC[C@](N)(C(=O)O)C2C[C@@H]2C(=O)O)c1` (some centres undefined) [listing 1 of 2 here] as the molecule, how does the IC50 [1] read?
The IC50 was 2400 nM.

For `COc1ccc(OC)c(CC[C@](N)(C(=O)O)C2C[C@@H]2C(=O)O)c1` (some centres undefined), which IC50 [1] is on record?
Its IC50 is 170 nM.

For `N[C@@](CCc1ccc(Cl)cc1)(C(=O)O)C1C[C@@H]1C(=O)O` (some centres undefined), which IC50 [1] is on record?
Its IC50 is 410 nM.

For `N[C@@](CC(c1ccccc1)c1ccccc1)(C(=O)O)[C@H]1C[C@@H]1C(=O)O`, which IC50 [1] is on record?
Its IC50 is 2000 nM.

Which IC50 [1] does the source give for `N[C@@](CCc1cc(F)ccc1F)(C(=O)O)C1C[C@@H]1C(=O)O` (some centres undefined) here?
The IC50 was 290 nM.

With `NC(CCc1ccccc1)(C(=O)O)[C@H]1C[C@@H]1C(=O)O` (some centres undefined) as the molecule, how does the IC50 [1] read?
The IC50 was 320 nM.

Which IC50 [1] does the source give for `N[C@](CC(c1ccccc1)c1ccccc1)(C(=O)O)[C@H]1C[C@@H]1C(=O)O` here?
Its IC50 is 35 nM.

And the IC50 [2]?
Its IC50 is 220 nM.

What about the IC50 [3] of the same molecule?
The IC50 was 170 nM.

With `N[C@@](CCc1ccc(Cl)cc1Cl)(C(=O)O)C1C[C@@H]1C(=O)O` (some centres undefined) as the molecule, how does the IC50 [1] read?
The IC50 was 220 nM.

Which results are given for `CS(=O)(=O)c1cccc(CC[C@](N)(C(=O)O)C2C[C@@H]2C(=O)O)c1` (some centres undefined) [listing 2 of 2 here]?
IC50 [1]: 110 nM; IC50 [2]: 190 nM; IC50 [3]: 180 nM

For `N[C@@](CCc1ccccc1Oc1ccccc1)(C(=O)O)C1C[C@@H]1C(=O)O` (some centres undefined), which IC50 [1] is on record?
Its IC50 is 360 nM.

Which IC50 [1] does the source give for `N[C@@](CCc1ccccc1F)(C(=O)O)C1C[C@@H]1C(=O)O` (some centres undefined) here?
Its IC50 is 310 nM.

For `N[C@@](CCc1ccc(Br)cc1)(C(=O)O)C1C[C@@H]1C(=O)O` (some centres undefined), which IC50 [1] is on record?
The IC50 was 680 nM.

With `N[C@@](CCc1c(F)c(F)c(F)c(F)c1F)(C(=O)O)C1C[C@@H]1C(=O)O` (some centres undefined) as the molecule, how does the IC50 [1] read?
The IC50 was 370 nM.

Which IC50 [1] does the source give for `Cc1cccc(CC[C@](N)(C(=O)O)C2C[C@@H]2C(=O)O)c1` (stereo in doubt; 104) here?
Its IC50 is 89 nM.

Which results are given for `N[C@@H](C(=O)O)C1C[C@@H]1C(=O)O` (some centres undefined)?
IC50 [1]: 470 nM; IC50 [4]: Agonist; IC50 [5]: Agonist

With `COc1cccc(CC[C@](N)(C(=O)O)C2C[C@@H]2C(=O)O)c1` (some centres undefined) as the molecule, how does the IC50 [1] read?
Its IC50 is 94 nM.

What about the IC50 [2] of the same molecule?
The IC50 was 430 nM.

What about the IC50 [3] of the same molecule?
Its IC50 is 160 nM.

Which IC50 [1] does the source give for `COc1ccc(CC[C@](N)(C(=O)O)C2C[C@@H]2C(=O)O)cc1` (some centres undefined) here?
The IC50 was 1400 nM.

For `N[C@@](CCc1cccc(Br)c1)(C(=O)O)C1C[C@@H]1C(=O)O` (some centres undefined), which IC50 [1] is on record?
The IC50 was 69 nM.

For `N[C@@](CCc1cccc(-c2ccccc2)c1)(C(=O)O)C1C[C@@H]1C(=O)O` (some centres undefined), which IC50 [1] is on record?
Its IC50 is 510 nM.

Which IC50 [1] does the source give for `N[C@@](CCc1ccccc1C(F)(F)F)(C(=O)O)C1C[C@@H]1C(=O)O` (some centres undefined) here?
The IC50 was 480 nM.

For `N[C@@](CCc1ccc(O)cc1)(C(=O)O)C1C[C@@H]1C(=O)O` (some centres undefined), which IC50 [1] is on record?
The IC50 was 300 nM.

With `Nc1cccc(CC[C@](N)(C(=O)O)C2C[C@@H]2C(=O)O)c1` (some centres undefined) as the molecule, how does the IC50 [2] read?
Its IC50 is 3100 nM.

What about the IC50 [3] of the same molecule?
The IC50 was 200 nM.

With `N[C@@](CCc1ccc(F)cc1)(C(=O)O)C1C[C@@H]1C(=O)O` (some centres undefined) as the molecule, how does the IC50 [1] read?
The IC50 was 22 nM.

And the IC50 [2]?
The IC50 was 180 nM.

What about the IC50 [3] of the same molecule?
Its IC50 is 210 nM.

What does the source list for `N[C@@](CCc1cccc(O)c1)(C(=O)O)C1C[C@@H]1C(=O)O` (some centres undefined)?
IC50 [1]: 150 nM; IC50 [2]: 1000 nM; IC50 [3]: 260 nM

With `COc1ccc(CC[C@](N)(C(=O)O)C2C[C@@H]2C(=O)O)cc1OC` (some centres undefined) as the molecule, how does the IC50 [1] read?
Its IC50 is 460 nM.

For `CSc1cccc(CC[C@](N)(C(=O)O)C2C[C@@H]2C(=O)O)c1` (some centres undefined), which IC50 [1] is on record?
Its IC50 is 410 nM.

With `N[C@](CC1c2ccccc2Oc2ccccc21)(C(=O)O)C1C[C@H]1C(=O)O` (stereo in doubt; 174) as the molecule, how does the IC50 [1] read?
The IC50 was 4200 nM.

For `CCCc1cccc(CC[C@](N)(C(=O)O)C2C[C@@H]2C(=O)O)c1` (some centres undefined), which IC50 [1] is on record?
Its IC50 is 570 nM.

Which results are given for `N[C@@](CCc1cccc(Cl)c1)(C(=O)O)C1C[C@@H]1C(=O)O` (some centres undefined)?
IC50 [1]: 100 nM; IC50 [2]: 180 nM; IC50 [3]: 180 nM

Which IC50 [1] does the source give for `N[C@@](CCc1ccc(Cl)c(Cl)c1)(C(=O)O)C1C[C@@H]1C(=O)O` (some centres undefined) here?
The IC50 was 67 nM.

With `N[C@@](CCc1ccc(F)c(F)c1)(C(=O)O)C1C[C@@H]1C(=O)O` (some centres undefined) as the molecule, how does the IC50 [1] read?
Its IC50 is 34 nM.

Which IC50 [1] does the source give for `Cc1ccc(CC[C@](N)(C(=O)O)C2C[C@@H]2C(=O)O)cc1` (some centres undefined) here?
Its IC50 is 590 nM.

For `N[C@@](CCc1cccc(F)c1)(C(=O)O)C1C[C@@H]1C(=O)O` (some centres undefined), which IC50 [1] is on record?
Its IC50 is 160 nM.

With `N[C@@](CC1c2ccccc2Oc2ccccc21)(C(=O)O)[C@H]1C[C@@H]1C(=O)O` as the molecule, how does the IC50 [1] read?
The IC50 was 530 nM.

Which IC50 [1] does the source give for `N[C@@](CCc1ccc(C(=O)O)cc1)(C(=O)O)C1C[C@@H]1C(=O)O` (some centres undefined) here?
The IC50 was 370 nM.

Which IC50 [1] does the source give for `N[C@](CC1c2ccccc2Oc2ccccc21)(C(=O)O)C1C[C@H]1C(=O)O` (stereo in doubt; 173) here?
The IC50 was 860 nM.

Which results are given for `NC(CCc1cccc(C(=O)O)c1)(C(=O)O)[C@H]1C[C@@H]1C(=O)O` (some centres undefined)?
IC50 [1]: 77 nM; IC50 [2]: 1800 nM; IC50 [3]: 80 nM

With `N[C@@](CCc1cc(Cl)cc(Cl)c1)(C(=O)O)C1C[C@@H]1C(=O)O` (some centres undefined) as the molecule, how does the IC50 [1] read?
The IC50 was 29 nM.

— ChEMBL document CHEMBL1131460, “2-substituted (2SR)-2-amino-2-((1SR,2SR)-2-carboxycycloprop-1-yl)glycines as potent and selective antagonists of group II metabotropic glutamate receptors. 2. Effects of aromatic substitution, pharmacological characterization, and bioavailability” (J Med Chem, 1998)
